Published values pooled from the literature.
Protocols differ between the studies behind these lines. Values after ≈ are worked out from the molar mass of the structure shown.

SMILES | organism | assay | system | setting | quantity | result
CN(C)c1cc(NC(=O)Cc2cncnc2)c(O)c2c1C[C@H]1C[C@H]3[C@H](N(C)C)C(O)=C(C(N)=O)C(=O)[C@@]3(O)C(O)=C1C2=O | Mycobacterium tuberculosis | microbial growth, broth dilution | H37RV | 7 days, pH 7.4 | MIC | 0.4 µg/mL (≈ 0.675 µM)
O=C(Cn1ccnc1[N+](=O)[O-])NCc1ccccc1 | Trypanosoma cruzi | parasite growth | MRC5 | intracellular, amastigote | EC50 | 1.6 µM
CC1(F)CN(C(=O)Cn2c(=O)c(C(=O)NCc3ccc(Cl)cc3)cc3nc(N4CCN(CC(=O)O)C4=O)cnc32)C1 | Human betaherpesvirus 5 | viral replication, inhibitor | AD169 |  | EC50 | 1.27 µM
Cc1ccc(Cn2cc(C(=O)NN)c(=O)c3cc(Oc4ccccc4)ccc32)cc1 | Trypanosoma cruzi | parasite growth | MRC5 | intracellular, amastigote | EC50 | 44 µM
CN1CCN(c2cnc3c(cc(C(=O)NCc4ccc(Cl)cc4)c(=O)n3CC(=O)N3CC(C)(F)C3)n2)C1=O | Human betaherpesvirus 5 | viral replication, inhibitor | AD169 |  | EC50 | 0.13 µM
CN(C)c1cc(NC(=O)Cc2ncccn2)c(O)c2c1C[C@H]1C[C@H]3[C@H](N(C)C)C(O)=C(C(N)=O)C(=O)[C@@]3(O)C(O)=C1C2=O | Mycobacterium tuberculosis | microbial growth, broth dilution | H37RV | 7 days, pH 7.4 | MIC | 0.8 µg/mL (≈ 1.35 µM)
O=C(Cn1ccnc1[N+](=O)[O-])NCc1ccccc1 | Trypanosoma cruzi | parasite growth, absorbance | MRC5 | intracellular, amastigote | IC50 | 2 to 5 µM
OC(Cn1cncn1)(Cn1cncn1)c1ccc(F)cc1F | Trypanosoma cruzi | parasite growth, resazurin |  | 24 h, trypomastigote | IC50 | 23.6 µM
